# Experimental data from different studies.
# Compare with care: the assays were run in different laboratories.
# Adora2a: Adenosine receptor A2a (Adora2a, Rattus norvegicus, UniProt P30543)
# AGTR2: Type-2 angiotensin II receptor (AGTR2, Homo sapiens, UniProt P50052)
# DRD1: D(1A) dopamine receptor (DRD1, Homo sapiens, UniProt P21728)
Compound,target,observed,mode,method,notes,Ki [nM]
CC(C)N1CCCn2c1nc1c2c(=O)n(C)c(=O)n1C,Adora2a,ligand displacement,,radioligand,cell membranes,4950
Oc1ccccc1OCc1nn2c(-c3cccc(Br)c3)nnc2s1,"Urease (Canavalia ensiformis, UniProt P07374)",enzyme activity,inhibitor,,,2250
CN1CCCn2c1nc1c2c(=O)n(C)c(=O)n1C,Adora2a,ligand displacement,,radioligand,cell membranes,4300
N#Cc1c(N)nc(SCC(N)=O)c(C#N)c1-c1ccc2c(c1)OCO2,Adora2a,ligand displacement,,radioligand,cell membranes,429
CCC(C)[C@H](NC(=O)c1cccc(C(=O)N(C)Cc2ccccc2)c1)C(=O)O (stereo in doubt),AGTR2,ligand displacement in cells,,radioligand,,9000
N#Cc1c(N)nc(SCC(N)=O)c(C#N)c1-c1cccc(O)c1,Adora2a,ligand displacement,,radioligand,cell membranes,751
CCCCN1CCCn2c1nc1c2c(=O)n(CCC)c(=O)n1CCC,Adora2a,ligand displacement,,radioligand,cell membranes,300
N#Cc1c(N)nc(SCC(N)=O)c(C#N)c1-c1ccc(O)cc1,Adora2a,ligand displacement,,radioligand,cell membranes,338
Cc1nc2cc(OCCCCN3CCN(c4cccc(Cl)c4Cl)CC3)ccc2s1,"Sodium-dependent serotonin transporter (SLC6A4, Homo sapiens, UniProt P31645)",ligand displacement,,radioligand,,340
CCCCOC(=O)NS(=O)(=O)c1sc(CC(C)C)cc1-c1ccc(OC(F)(F)F)c(Cn2ccnc2)c1,AGTR2,ligand displacement,,radioligand,cell membranes,280
N#Cc1c(N)nc2sc(C(N)=O)c(N)c2c1-c1ccc2c(c1)OCO2,Adora2a,ligand displacement,,radioligand,cell membranes,1060
CCC(C)[C@H](NC(=O)c1ccc(C)c(C(=O)N(CC)Cc2ccccc2)c1)C(=O)O (stereo in doubt),AGTR2,ligand displacement in cells,,radioligand,,3400
CCN1CCCn2c1nc1c2c(=O)n(C)c(=O)n1C,Adora2a,ligand displacement,,radioligand,cell membranes,2650
O=C1c2ccccc2CCCN1CCCCN1CCN(c2ccccn2)CC1,DRD1,cell-free assay,,radioligand,,1260
CC(C)CC(C)N1CCCn2c1nc1c2c(=O)n(C)c(=O)n1C (stereo not shown),Adora2a,ligand displacement,,radioligand,cell membranes,5370
CCC(C)[C@H](NC(=O)c1cccc(C(=O)N(Cc2ccccc2)Cc2ccccc2)c1)C(=O)O (stereo in doubt),AGTR2,ligand displacement in cells,,radioligand,,7500
CCC(C)N1CCCn2c1nc1c2c(=O)n(C)c(=O)n1C (stereo not shown),Adora2a,ligand displacement,,radioligand,cell membranes,4640
CCC(C)[C@H](NC(=O)c1ccc(C(=O)N(Cc2ccccc2)Cc2ccccc2)cc1)C(=O)O (stereo in doubt),AGTR2,ligand displacement in cells,,radioligand,,35000
Cc1cccc(CSc2nc(N)c(C#N)c(-c3cccc(O)c3)c2C#N)n1,Adora2a,ligand displacement,,radioligand,cell membranes,20.6
CCc1ccc(C(=O)N[C@H](C(=O)O)C(C)CC)cc1C(=O)N(CC)Cc1ccccc1 (stereo in doubt),AGTR2,ligand displacement in cells,,radioligand,,8300
CC1Cc2ccccc2N1C(=O)NCCCCN(C)[C@@H]1Cc2cccc3[nH]c(=O)n(c23)C1 (mixture of isomers),DRD1,ligand displacement,,radioligand,,> 10000
CCC(C)[C@H](NC(=O)c1ccc(C(=O)N(C)Cc2ccccc2)cc1)C(=O)O (stereo in doubt),AGTR2,ligand displacement in cells,,radioligand,,> 100000
CC(C)CN1CCCn2c1nc1c2c(=O)n(C)c(=O)n1C,Adora2a,ligand displacement,,radioligand,cell membranes,870
CCC(C)[C@H](NC(=O)c1cccc(C(=O)N(CC)Cc2ccccc2)c1)C(=O)O (stereo in doubt),AGTR2,ligand displacement in cells,,radioligand,,11000
CCCCCCN1CCCn2c1nc1c2c(=O)n(C)c(=O)n1C,Adora2a,ligand displacement,,radioligand,cell membranes,820
